PMC6925959 (Journal of medicinal chemistry, 2019)
Entries after “also recorded” stand apart in the source; their conditions may differ. Read-outs that look alike come from different tables or passages of the source.

Columns and labels:
tubulin = experiment: Inhibition of [3H]colchicine binding to tubulin; conditions: 1.0 µM tubulin, 5.0 µM [3H]colchicine
[1] = system: purified bovine brain tubulin; experiment: Inhibition of tubulin polymerization; format: biochemical; conditions: cell-free assay
[2] = system: SK-OV-3 (ovarian) cancer cell line; experiment: SRB growth inhibition assay, SK-OV-3; format: cell-based; conditions: Homo sapiens, SK-OV-3, 48 h, read-out: GI50 (μM) SRB assay SK-OV-3
[3] = system: DU-145 (prostate) cancer cell line; experiment: SRB growth inhibition assay, DU-145; format: cell-based, human; conditions: read-out: GI50 (μM) SRB assay DU-145
[4] = system: PC3-DAB2IP-luc human prostate tumor xenograft; experiment: In vivo vascular disruption by dynamic bioluminescence imaging; design: species or system rat
How it was run: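 Three male […] rats (about 6 weeks old, 100-120 g) carried s.c. right-thigh PC3-DAB2IP-luc tumors (5 X 10⁵ cells in 30% Matrigel), treated once tumors reached ≥1 cm diameter. Prodrug in saline was given IP as single or sequential doses, with CA4P IP as control. Under 3% isoflurane, 120 mg/kg D-luciferin was injected s.c. in the neck, fresh at each session. Tumor-ROI light emission was imaged over about 30 min at baseline, 4 h and 24 h.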

[5] = system: NCI-H460 (lung) cancer cell line; experiment: SRB growth inhibition assay, NCI-H460; format: cell-based, human; conditions: read-out: GI50 (μM) SRB assay NCI-H460
tumor vasculature = conditions: 30 mg/kg, rats; cited from earlier work

## COc1ccc(/C=C\c2cc(OC)c(OC)c(OC)c2)cc1O [CA4, combretastatin A-4, reference compound]
tubulin; compound at 1 μM
  % Inhibition of colchicine binding ± SD: 84 ± 3%

## COc1cc(C2=CC=CCc3c2ccc(OC)c3OP(=O)([O-])[O-])cc(OC)c1OC.[Na+].[Na+] [Compound 69, Sodium 3-methoxy-9-(3,4,5-trimethoxyphenyl)-5H-benzo[7]annulen-4-yl phosphate]
[1]
  Inhibition of tubulin polymerization (in words): inactive
[2]
  GI50: 15.3 nM
[3]; Homo sapiens, DU-145, 48 h
  GI50: 23.9 nM
[4]; 10 mg/kg IP, rat
  Change in BLI light emission / vascular perturbation: minimal change in light emission; also recorded: no vascular perturbation
[4]; 40 mg/kg IP, 24 h, rat
  Recovery of BLI signal: substantial recovery
[4]; 40 mg/kg IP, 48 h
  Appearance of the rats: appeared healthy
[4]; 80 mg/kg IP, rat
  Tolerability: well tolerated
[4]; 80 mg/kg IP, rat, compared with 40 mg/kg
  Vascular disruption at the higher dose: did not show additional vascular disruption

## COCCOCCOc1c(OC)ccc2c1CCCC=C2c1cc(OC)c(OC)c(OC)c1 [Compound 8, 3-Methoxy-4-(2-(2-methoxyethoxy)ethoxy)-9-(3,4,5-trimethoxyphenyl)-6,7-dihydro-5H-benzo[7]annulene]
[1]
  Inhibition of tubulin polymerization (in words): loss of inhibitory activity

## COc1ccc2c(c1CO)CCCC=C2c1cc(OC)c(OC)c(OC)c1 [Compound 28, (3-Methoxy-9-(3,4,5-trimethoxyphenyl)-6,7-dihydro-5H-benzo[7]annulen-4-yl)methanol]
[2]
  GI50: 40.3 nM

## COc1ccc2c(c1O)CCCC(O)C2(O)c1cc(OC)c(OC)c(OC)c1 (stereo not drawn) [Compound 15, 2-Methoxy-5-(3,4,5-trimethoxyphenyl)-6,7,8,9-tetrahydro-5H-benzo[7]annulene-1,5,6-triol]
tubulin; compound at 5 μM
  % Inhibition of colchicine binding ± SD: 0 (5 μM) %

## COc1cc(C2CCc3c(ccc(OC)c3OC)C(=O)C2)cc(OC)c1OC (stereo not drawn) [Compound 57, 1,2-Dimethoxy-7-(3,4,5-trimethoxyphenyl)-6,7,8,9-tetrahydro-5H-benzo[7]annulen-5-one]
[1]
  Inhibition of tubulin polymerization (in words): lack of activity
tubulin; compound at 5 μM
  % Inhibition of colchicine binding ± SD: 0 (5 μM) %

## COc1cc(C2(O)C=CCCc3c2ccc(OC)c3OC)cc(OC)c1OC (stereo not drawn) [Compound 56, 1,2-Dimethoxy-5-(3,4,5-trimethoxyphenyl)-8,9-dihydro-5H-benzo[7]annulen-5-ol]
[1]
  Inhibition of tubulin polymerization (in words): lack of tubulin activity
tubulin; compound at 5 μM
  % Inhibition of colchicine binding ± SD: 0 (5 μM) %

## COc1cc(C2=CCCCc3c2ccc(OC)c3OCCO)cc(OC)c1OC [Compound 11, 2-((3-Methoxy-9-(3,4,5-trimethoxyphenyl)-6,7-dihydro-5H-benzo[7]annulen-4-yl)oxy)ethan-1-ol]
[1]
  Inhibition of tubulin polymerization (in words): loss of inhibitory activity

## COc1ccc2c(c1O)CCCC=C2c1cc(OC)c(OC)c(OC)c1 [KGP18, 3-Methoxy-9-(3,4,5-trimethoxyphenyl)-6,7-dihydro-5H-benzo[7]annulen-4-ol, reference compound]
[2]
  GI50: 0.0543 nM
[5]; Homo sapiens, NCI-H460, 48 h
  GI50: 0.0418 nM
[3]; Homo sapiens, DU-145, 48 h
  GI50: 0.0249 nM

## N-(1-hydroxy-2-methoxy-5-(3,4,5-trimethoxyphenyl)-6,7,8,9-tetrahydro-5H-benzo[7]annulen-7-yl)acetamide [Compound 49]
tubulin; compound at 5 μM
  % Inhibition of colchicine binding ± SD: 0.4 ± 0.6 (5 μM) %
[5]; NCI-H460, 48 h treatment
  GI50: 334 nM
[3]; DU-145, 48 h treatment
  GI50: 1200 nM

## COc1ccc(/C=C\c2cc(OC)c(OC)c(OC)c2)cc1OP(=O)([O-])[O-].[Na+].[Na+] [CA4P, combretastatin A-4 phosphate, reference compound]
[4]; 30 mg/kg IP, rat
  Extent and longevity of diminished BLI signal compared with 40 mg/kg 69: very similar effect
Tumor vasculature
  Vascular shutdown: extensive vascular shutdown

## COc1ccc2c(c1O)CC=CC=C2c1cc(OC)c(OC)c(OC)c1 [Compound 68, 3-Methoxy-9-(3,4,5-trimethoxyphenyl)-5H-benzo[7]annulen-4-ol]
[2]
  GI50: 6.9 nM
[3]; Homo sapiens, DU-145, 48 h
  GI50: 97.6 nM
